A short description of assay [1]: Antioxidant activity assessed as inhibition of LDL oxidation. Format: functional. The essentials:
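LDL oxidation inhibition, run by a literature method with slight modifications. IC50 in µM; data are mean ± standard deviation of three replicates.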

Assay [2] deals with T1, Sterol O-acyltransferase 1 (Homo sapiens) (UniProt P35610).
T1 sequence (whole entry): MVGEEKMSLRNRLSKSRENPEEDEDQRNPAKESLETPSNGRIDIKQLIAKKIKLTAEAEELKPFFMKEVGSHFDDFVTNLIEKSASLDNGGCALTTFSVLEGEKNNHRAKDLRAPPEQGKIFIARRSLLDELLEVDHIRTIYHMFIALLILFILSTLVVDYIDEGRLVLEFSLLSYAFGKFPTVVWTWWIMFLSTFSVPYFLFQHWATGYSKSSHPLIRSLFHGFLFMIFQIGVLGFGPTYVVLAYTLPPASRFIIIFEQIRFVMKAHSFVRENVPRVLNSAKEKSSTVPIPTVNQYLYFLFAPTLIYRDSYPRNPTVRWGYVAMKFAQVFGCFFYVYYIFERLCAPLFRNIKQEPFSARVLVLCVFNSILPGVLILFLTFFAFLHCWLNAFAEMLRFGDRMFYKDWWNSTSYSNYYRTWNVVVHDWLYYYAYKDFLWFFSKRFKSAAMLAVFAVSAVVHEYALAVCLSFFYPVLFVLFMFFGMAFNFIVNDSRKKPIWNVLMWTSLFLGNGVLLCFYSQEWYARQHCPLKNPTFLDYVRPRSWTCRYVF
Description: Inhibition of human ACAT1 at 0.4 mM. Summed up: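 Human ACAT-1 inhibition, run by the Brecher and Chan method with slight modifications. Test concentration 0.4 mM; read-out is percent inhibition; data are mean ± standard deviation of three replicates.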

One may read the IC50 as the midpoint of a concentration-inhibition curve. In general, inhibition refers to the drop in the measured response relative to a control, in per cent.

Each structure is given as a SMILES string.

With `COc1c(C(=O)c2ccccc2)ccc2c1OCO2`, the IC50 in assay [1] came to 524 µM. Moreover, in assay [2], the inhibition was found to be 54%.

On to `O=c1c2cc(O)ccc2oc2cccc(O)c12`, for which the IC50 in assay [1] was determined as 386 µM. In assay [2], this compound came in with an inhibition of 31%.

Regarding `COc1c([C@@H](O)c2ccccc2)ccc2c1OCO2`, in assay [1], the IC50 was 192 µM. Further, the inhibition in assay [2] turned out to be 31%.

Turning to `COc1c(O)ccc2oc3c(O)cc(O)cc3c(=O)c12`, the IC50 in assay [1] was found to be 25.5 µM. This compound also gave an inhibition in assay [2] of 7%.

In the case of `COc1cc(OC)cc(-c2ccccc2)c1`, in assay [1], the IC50 was 48.1 µM. The inhibition in assay [2] was determined as 43%.

Take `COc1cccc(O)c1C(=O)OCc1ccccc1`: the IC50 in assay [1] stood at 478 µM. In assay [2], the inhibition stood at 46%.

In the case of `COc1cc(O)cc(-c2ccccc2)c1`, the 50% inhibitory concentration (IC50) in assay [1] was 15.5 µM. The inhibition in assay [2] came out at 30%.

Consider `CC(C)(Sc1cc(C(C)(C)C)c(O)c(C(C)(C)C)c1)Sc1cc(C(C)(C)C)c(O)c(C(C)(C)C)c1` [PROBUCOL], for which, in assay [1], the IC50 was 4.3 µM.

For the origin of these results see ChEMBL document CHEMBL1157958, “Phenolic compounds from the roots of Lindera fruticosa” (J Nat Prod, 2006).
